This passage reports MIC and IC50 results from ChEMBL document CHEMBL1124568, “2,4-Diamino-5-benzylpyrimidines as antibacterial agents. 13. Some alkenyl derivatives with high in vitro activity against anaerobic organisms” (J Med Chem, 1989).

≈ marks a conversion by molar mass, not a printed value.

Assay [1] relates to Fusobacterium nucleatum. Put plainly: Ratio of antibacterial (Fusobacterium nucleatum) activities compared to that of trimethoprim and metronidazole. It counts as functional.
The test system of assay [2] is Klebsiella aerogenes. Put plainly: Antibacterial (Enterobacter aerogenes 2201/86) activity compared to trimethoprim. It counts as functional. The method, boiled down: (§1)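 Each MIC is divided by the MIC of trimethoprim run alongside. Serial dilutions were normally 0.1, 0.3, 1, 3, 10, etc., and occasionally 1, 5 and 10. For E. coli the value is the average over six strains.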

For assay [3], the system named is Bacteroides thetaiotaomicron. Nature of the assay: Ratio of antibacterial (Bacteroides thetaiotaomicron) activities compared to that of trimethoprim and metronidazole. Type of assay: functional.
The subject of assay [4] is Streptococcus pyogenes. Nature of the assay: Antibacterial ([…] CN10) activity compared to trimethoprim. It counts as functional. In short, it runs like this:
as §1

Assay [5] deals with Serratia marcescens. Nature of the assay: Antibacterial (Serratia marcescens CN2398) activity compared to trimethoprim. Type of assay: functional. In short, it runs like this:
as §1

The test system of assay [6] is Shigella flexneri. Nature of the assay: Antibacterial (Shigella flexneri CN6007) activity compared to trimethoprim. It counts as functional. In short, it runs like this: as §1
The subject of assay [7] is Proteus vulgaris. Put plainly: Antibacterial (Proteus vulgaris CN329) activity compared to trimethoprim. It counts as functional. In short, it runs like this: as §1
Assay [8] has as its system Pasteurella multocida. Nature of the assay: Antibacterial (Pasteurella multocides ATCC 6587) activity compared to trimethoprim. Type of assay: functional. The method, boiled down:
as §1

For assay [9], the system named is Phocaeicola vulgatus. Put plainly: Ratio of antibacterial (Bacteroides vulgatus) activities compared to that of trimethoprim and metronidazole. Type of assay: functional.
The subject of assay [10] is Mycolicibacterium smegmatis. Put plainly: Antibacterial (Mycobacterium smegmatis S3254) activity compared to trimethoprim. Type of assay: functional. The method, boiled down:
as §1

The test system of assay [11] is Clostridium perfringens. Nature of the assay: Ratio of antibacterial (Clostridium perfringens) activities compared to that of trimethoprim and metronidazole. It counts as functional.
For assay [12], the system named is Escherichia coli. Put plainly: Antibacterial (Escherichia coli) activity compared to trimethoprim. It counts as functional. In short, it runs like this:
as §1

The subject of assay [13] is Klebsiella pneumoniae. Nature of the assay: Antibacterial (Klebsiella pneumoniae CN3632) activity compared to trimethoprim. It counts as functional. The method, boiled down:
as §1

Assay [14] concerns Clostridioides difficile. Nature of the assay: Ratio of antibacterial (Clostridium difficile) activities compared to that of trimethoprim and metronidazole. Type of assay: functional.
A short description of assay [15]: Antibacterial (Salmonella typhi CN512) activity compared to trimethoprim. It counts as functional, salmonella typhosa.
Assay [16] deals with Staphylococcus aureus. Put plainly: Antibacterial (Staphylococcus aureus CN491) activity compared to trimethoprim. It counts as functional. In short, it runs like this:
as §1

For assay [17], the target named is T1, Dihydrofolate reductase (Rattus norvegicus, UniProt Q920D2).
T1 sequence (Q920D2 whole entry): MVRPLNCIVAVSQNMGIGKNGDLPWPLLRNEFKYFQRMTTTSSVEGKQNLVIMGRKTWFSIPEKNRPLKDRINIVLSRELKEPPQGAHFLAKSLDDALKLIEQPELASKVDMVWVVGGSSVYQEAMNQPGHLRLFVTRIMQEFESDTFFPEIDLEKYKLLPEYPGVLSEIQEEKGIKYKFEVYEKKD
Put plainly: In vitro inhibition of rat liver dihydrofolate reductase. The conditions noted are these: read-out: I50.

The term MIC denotes the least concentration at which growth counts as inhibited.

Consider `C=CCc1cc(Cc2cnc(N)nc2N)cc(CC=C)c1O`, for which the minimal inhibitory concentration (MIC) in [1] was 0.8 µg/mL; in [2], 20 µg/mL (≈ 67.5 µM); in assay [3], 0.4 µg/mL; in assay [4], 1 µg/mL (≈ 3.37 µM); in [5], over 10 µg/mL; in assay [6] it was 50 µg/mL (≈ 169 µM). In addition, the MIC in assay [7] was 50 µg/mL (≈ 169 µM); in assay [8] it was 100 µg/mL (≈ 337 µM); in assay [9] it was 0.8 µg/mL; in assay [10], 5 µg/mL (≈ 16.9 µM); in [11] it was over 25 µg/mL; in assay [12], 21 µg/mL (≈ 70.9 µM). The MIC is 20 µg/mL (≈ 67.5 µM) in [13], over 25 µg/mL in assay [14], 10 µg/mL (≈ 33.7 µM) in [15] and 1 µg/mL (≈ 3.37 µM) in [16]. Moreover, the IC50 in [17] amounted to 9.6 µM.
On to `C=CCOc1ccc(Cc2cnc(N)nc2N)cc1OC`, for which the MIC in [1] turned out to be 0.8 µg/mL; in assay [2] it was 10 µg/mL (≈ 34.9 µM); in [4] it was 3 µg/mL (≈ 10.5 µM); in assay [5] it was 10 µg/mL (≈ 34.9 µM); in assay [6] it was 10 µg/mL (≈ 34.9 µM); in assay [7], 3 µg/mL (≈ 10.5 µM). For the same compound, the MIC in assay [8] was 10 µg/mL (≈ 34.9 µM); in [10], 3 µg/mL (≈ 10.5 µM); in assay [11], over 25 µg/mL; in assay [12], 7.6 µg/mL (≈ 26.5 µM); in [13] it was 10 µg/mL (≈ 34.9 µM); in [14] it was over 25 µg/mL. The MIC in assay [15] and in assay [16] was 10 µg/mL (≈ 34.9 µM) in each case. Moreover, the IC50 in assay [17] is 49 µM.
Turning to `C=CCOc1ccc(Cc2cnc(N)nc2N)cc1CC=C`, the MIC in [1] was 0.8 µg/mL; in [2], over 100 µg/mL; in assay [4], 2 µg/mL (≈ 6.75 µM); in [5], over 10 µg/mL; in assay [6] it was 500 µg/mL (≈ 1690 µM); in [7], over 50 µg/mL. Moreover, the MIC is 500 µg/mL (≈ 1690 µM) in [8]; over 100 µg/mL in assay [10]; over 25 µg/mL in assay [11]; 72 µg/mL (≈ 243 µM) in assay [12]; over 100 µg/mL in assay [13]; over 25 µg/mL in [14]. The values for the MIC in assay [15] and in [16] were 1000 µg/mL (≈ 3370 µM) and 10 µg/mL (≈ 33.7 µM), respectively. The IC50 in [17] is 11 µM.
Consider `COc1cc(Cc2cnc(N)nc2N)cc(CC(C)O)c1O` (centres undefined), for which the MIC in [2] was 3 µg/mL (≈ 9.86 µM); in assay [4], 3 µg/mL (≈ 9.86 µM); in assay [5] it was over 10 µg/mL; in assay [6] it was 3 µg/mL (≈ 9.86 µM); in assay [7], 30 µg/mL (≈ 98.6 µM); in assay [8] it was 3 µg/mL (≈ 9.86 µM). Moreover, the MIC was found to be 3 µg/mL (≈ 9.86 µM) in [10]; 4 µg/mL (≈ 13.1 µM) in assay [12]; 10 µg/mL (≈ 32.9 µM) in assay [13]; 10 µg/mL (≈ 32.9 µM) in assay [15]; 3 µg/mL (≈ 9.86 µM) in assay [16]. Moreover, in assay [17], the IC50 turned out to be 36 µM.
With `CCCc1cc(Cc2cnc(N)nc2N)cc(OC)c1OC`, the MIC in [1] was 0.4 µg/mL; in [2] it was 10 µg/mL (≈ 33.1 µM); in assay [3], 1.6 µg/mL; in assay [4] it was 0.1 µg/mL (≈ 0.331 µM); in [5], 3 µg/mL (≈ 9.92 µM); in [6], 10 µg/mL (≈ 33.1 µM). In addition, the MIC is 10 µg/mL (≈ 33.1 µM) in [7]; 10 µg/mL (≈ 33.1 µM) in assay [8]; 1.6 µg/mL in assay [9]; 3 µg/mL (≈ 9.92 µM) in assay [10]; over 25 µg/mL in [11]; 6 µg/mL (≈ 19.8 µM) in [12]. The minimum inhibitory concentration (MIC) in assay [13] is 10 µg/mL (≈ 33.1 µM); in assay [14] it was over 25 µg/mL; in assay [15], 3 µg/mL (≈ 9.92 µM); in assay [16], 0.1 µg/mL (≈ 0.331 µM). Moreover, the IC50 in [17] worked out at 37 µM.
Turning to `C=CCOc1cc(Cc2cnc(N)nc2N)cc(OC)c1OC`, the MIC is 0.8 µg/mL in assay [1]; 10 µg/mL (≈ 31.6 µM) in assay [2]; 12.5 µg/mL in assay [3]; 0.3 µg/mL (≈ 0.948 µM) in [4]; 3 µg/mL (≈ 9.48 µM) in assay [5]; 10 µg/mL (≈ 31.6 µM) in [6]. Also, the MIC was 10 µg/mL (≈ 31.6 µM) in assay [7]; 10 µg/mL (≈ 31.6 µM) in assay [8]; 6.2 µg/mL in [9]; 3 µg/mL (≈ 9.48 µM) in assay [10]; over 25 µg/mL in [11]; 10 µg/mL (≈ 31.6 µM) in [13]. The minimum inhibitory concentration (MIC) was over 25 µg/mL in assay [14], 10 µg/mL (≈ 31.6 µM) in assay [15] and 0.3 µg/mL (≈ 0.948 µM) in assay [16]. In assay [17], the IC50 turned out to be 150 µM.
Turning to `C/C=C/c1cc(Cc2cnc(N)nc2N)cc(CCC)c1OC`, the MIC in [1] is 0.8 µg/mL; in assay [2], 100 µg/mL (≈ 320 µM); in assay [3], 0.4 µg/mL; in [4] it was 0.1 µg/mL (≈ 0.32 µM); in assay [5] it was over 5 µg/mL; in assay [6] it was 100 µg/mL (≈ 320 µM). Besides, the MIC is over 100 µg/mL in assay [7]; 20 µg/mL (≈ 64 µM) in [8]; 0.4 µg/mL in assay [9]; 2 µg/mL (≈ 6.4 µM) in assay [10]; 12.5 µg/mL in assay [11]; 26 µg/mL (≈ 83.2 µM) in assay [12]. Further, the MIC is 100 µg/mL (≈ 320 µM) in assay [13], 12.5 µg/mL in [14], 20 µg/mL (≈ 64 µM) in assay [15] and 1 µg/mL (≈ 3.2 µM) in assay [16]. Also, the IC50 in [17] was 24 µM.
